Source: ChEMBL document CHEMBL4715736, “Identification of anticancer agents based on the thieno[2,3-b]pyridine and 1H-pyrazole molecular scaffolds” (2016)

The compounds below were run on SNB-19 (assay: Growth inhibition of human SNB-19 cells assessed as cell growth at 0.1 uM incubated for 48 hrs by sulforhodamine B assay relative to control). Conditions: read-out: Activity.
Format: functional
Work on COc1cccc(NC(=O)c2sc3nc4c(cc3c2N)CN(Cc2ccccc2)CC4)c1 yielded a growth at 0.1 µM of 94%.

These compounds were tested on OVCAR-3 (assay: Growth inhibition of human OVCAR-3 cells assessed as cell growth at 100 uM incubated for 48 hrs by sulforhodamine B assay relative to control). Conditions: read-out: Activity.
Format: functional
Work on COc1cccc(NC(=O)c2sc3nc4c(cc3c2N)CN(Cc2ccccc2)CC4)c1 yielded a growth at 100 µM of -60%.

Each compound was assayed on A549 (assay: Growth inhibition of human A549/ATCC cells assessed as cell growth at 100 uM incubated for 48 hrs by sulforhodamine B assay relative to control). Conditions: read-out: Activity.
Format: functional
Summary of the method: (§1)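 NCI Developmental Therapeutics Program NCI60 panel. Compounds that were active in the 10 µM one-dose screen went on to dose–response testing. Growth at each concentration is expressed relative to untreated control (100%). GI50 (concentration giving 50% of maximal inhibition of proliferation) and TGI (concentration giving total growth inhibition) were derived from the curves.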
For COc1cccc(NC(=O)c2sc3nc4c(cc3c2N)CN(Cc2ccccc2)CC4)c1, the growth at 100 µM was -8%.

The compounds below were run on RPMI-8226 (assay: Growth inhibition of human RPMI-8226 cells assessed as cell growth at 100 uM incubated for 48 hrs by sulforhodamine B assay relative to control). Conditions: read-out: Activity.
Format: functional
Compound COc1cccc(NC(=O)c2sc3nc4c(cc3c2N)CN(Cc2ccccc2)CC4)c1 has a growth at 100 µM of 27%.

What follows are compounds tested on NCI-H522 (assay: Growth inhibition of human NCI-H522 cells assessed as cell growth at 1 uM incubated for 48 hrs by sulforhodamine B assay relative to control). Conditions: read-out: Activity.
Format: functional
In the case of COc1cccc(NC(=O)c2sc3nc4c(cc3c2N)CN(Cc2ccccc2)CC4)c1, the growth at 1 µM is reported as 74%.

What follows are compounds tested on BT-549 (assay: Growth inhibition of human BT-549 cells assessed as cell growth at 1 uM incubated for 48 hrs by sulforhodamine B assay relative to control). Conditions: read-out: Activity.
Format: functional
COc1cccc(NC(=O)c2sc3nc4c(cc3c2N)CN(Cc2ccccc2)CC4)c1 was tested, and the growth at 1 µM was 72%.

What follows are compounds tested on SF-268 (assay: Growth inhibition of human SF-268 cells assessed as cell growth at 100 uM incubated for 48 hrs by sulforhodamine B assay relative to control). Conditions: read-out: Activity.
Format: functional
With COc1cccc(NC(=O)c2sc3nc4c(cc3c2N)CN(Cc2ccccc2)CC4)c1 the growth at 100 µM was -40%.

What follows are compounds tested on SNB-75 (assay: Growth inhibition of human SNB-75 cells assessed as cell growth at 0.01 uM incubated for 48 hrs by sulforhodamine B assay relative to control). Conditions: read-out: Activity.
Format: functional
For COc1cccc(NC(=O)c2sc3nc4c(cc3c2N)CN(Cc2ccccc2)CC4)c1, the growth at 0.01 µM was 88%.

The compounds below were run on COLO 205 (assay: Growth inhibition of human COLO 205 cells assessed as cell growth at 1 uM incubated for 48 hrs by sulforhodamine B assay relative to control). Conditions: read-out: Activity.
Format: functional
Summary of the method: as §1
COc1cccc(NC(=O)c2sc3nc4c(cc3c2N)CN(Cc2ccccc2)CC4)c1 was tested, and the growth at 1 µM was 92%.

These compounds were tested on MDA-MB-468 (assay: Growth inhibition of human MDA-MB-468 cells incubated for 48 hrs by sulforhodamine B assay). Conditions: not given.
Format: functional
Summary of the method: (§2)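 NCI60 panel at the NCI Developmental Therapeutics Program. Only compounds active in the 10 µM screen went to dose-response testing. GI50, the concentration giving 50% of maximal inhibition of proliferation, and TGI, the concentration giving total growth inhibition, were derived from the dose-response curves.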
With COc1cccc(NC(=O)c2sc3nc4c(cc3c2N)CN(Cc2ccccc2)CC4)c1 the GI50 was 2.6 µM and the TGI was 61.4 µM.

Same assay, conditions: read-out: LC50 (the source's name)
In the case of COc1cccc(NC(=O)c2sc3nc4c(cc3c2N)CN(Cc2ccccc2)CC4)c1, the CC50 is reported as greater than 100 µM.

The compounds below were run on HCT-116 (assay: Growth inhibition of human HCT-116 cells incubated for 48 hrs by sulforhodamine B assay). Conditions: not given.
Format: functional
Summary of the method: as §2
Work on COc1cccc(NC(=O)c2sc3nc4c(cc3c2N)CN(Cc2ccccc2)CC4)c1 yielded a GI50 of 1.74 µM, an LC50 (concentration killing 50% of cells) greater than 100 µM and a TGI greater than 100 µM.

These compounds were tested on A498 (assay: Growth inhibition of human A498 cells incubated for 48 hrs by sulforhodamine B assay). Conditions: not given.
Format: functional
Summary of the method: as §1
Work on COc1cccc(NC(=O)c2sc3nc4c(cc3c2N)CN(Cc2ccccc2)CC4)c1 yielded a GI50 of 3.82 µM and a TGI of 24.4 µM.

Same assay, conditions: read-out: LC50 (the source's name)
With COc1cccc(NC(=O)c2sc3nc4c(cc3c2N)CN(Cc2ccccc2)CC4)c1 the CC50 was greater than 100 µM.

These compounds were tested on MDA-MB-468 (assay: Growth inhibition of human MDA-MB-468 cells assessed as cell growth at 0.1 uM incubated for 48 hrs by sulforhodamine B assay relative to control). Conditions: read-out: Activity.
Format: functional
Work on COc1cccc(NC(=O)c2sc3nc4c(cc3c2N)CN(Cc2ccccc2)CC4)c1 yielded a growth at 0.1 µM of 89%.

Each compound was assayed on OVCAR-4 (assay: Growth inhibition of human OVCAR-4 cells assessed as cell growth at 1 uM incubated for 48 hrs by sulforhodamine B assay relative to control). Conditions: read-out: Activity.
Format: functional
COc1cccc(NC(=O)c2sc3nc4c(cc3c2N)CN(Cc2ccccc2)CC4)c1 gave a growth at 1 µM of 78%.

These compounds were tested on DU-145 (assay: Growth inhibition of human DU-145 cells incubated for 48 hrs by sulforhodamine B assay). Conditions: not given.
Format: functional
Summary of the method: as §1
Work on COc1cccc(NC(=O)c2sc3nc4c(cc3c2N)CN(Cc2ccccc2)CC4)c1 yielded a GI50 of 5.22 µM and a TGI of 22.2 µM.

Same assay, conditions: read-out: LC50 (the source's name)
COc1cccc(NC(=O)c2sc3nc4c(cc3c2N)CN(Cc2ccccc2)CC4)c1 gave a CC50 of 76.3 µM.

Each compound was assayed on UO-31 (assay: Growth inhibition of human UO-31 cells assessed as cell growth at 100 uM incubated for 48 hrs by sulforhodamine B assay relative to control). Conditions: read-out: Activity.
Format: functional
COc1cccc(NC(=O)c2sc3nc4c(cc3c2N)CN(Cc2ccccc2)CC4)c1 showed a growth at 100 µM of -23%.

These compounds were tested on K562 (assay: Growth inhibition of human K562 cells assessed as cell growth at 100 uM incubated for 48 hrs by sulforhodamine B assay relative to control). Conditions: read-out: Activity.
Format: functional
In the case of COc1cccc(NC(=O)c2sc3nc4c(cc3c2N)CN(Cc2ccccc2)CC4)c1, the growth at 100 µM is reported as 8%.

The compounds below were run on UACC-62 (assay: Growth inhibition of human UACC-62 cells assessed as cell growth at 1 uM incubated for 48 hrs by sulforhodamine B assay relative to control). Conditions: read-out: Activity.
Format: functional
Work on COc1cccc(NC(=O)c2sc3nc4c(cc3c2N)CN(Cc2ccccc2)CC4)c1 yielded a growth at 1 µM of 58%.

What follows are compounds tested on SK-OV-3 (assay: Growth inhibition of human SK-OV-3 cells assessed as cell growth at 100 uM incubated for 48 hrs by sulforhodamine B assay relative to control). Conditions: read-out: Activity.
Format: functional
Work on COc1cccc(NC(=O)c2sc3nc4c(cc3c2N)CN(Cc2ccccc2)CC4)c1 yielded a growth at 100 µM of -66%.

These compounds were tested on SW-620 (assay: Growth inhibition of human SW-620 cells incubated for 48 hrs by sulforhodamine B assay). Conditions: not given.
Format: functional
Summary of the method: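 NCI DTP 60-line human tumour panel. Dose-response curves were run only for ligands active in the initial 10 µM screen. GI50 (concentration giving 50% of maximal inhibition of proliferation) and TGI (concentration giving total growth inhibition) were derived from these curves.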
For COc1cccc(NC(=O)c2sc3nc4c(cc3c2N)CN(Cc2ccccc2)CC4)c1, the GI50 was 1.85 µM, the LC50 (concentration killing 50% of cells) was greater than 100 µM and the TGI was 72.2 µM.

Each compound was assayed on CCRF-CEM (assay: Growth inhibition of human CCRF-CEM cells incubated for 48 hrs by sulforhodamine B assay). Conditions: not given.
Format: functional
Summary of the method: as §1
With COc1cccc(NC(=O)c2sc3nc4c(cc3c2N)CN(Cc2ccccc2)CC4)c1 the GI50 was 29.5 µM, the LC50 was greater than 100 µM and the TGI was greater than 100 µM.

Each compound was assayed on TK-10 (assay: Growth inhibition of human TK-10 cells assessed as cell growth at 1 uM incubated for 48 hrs by sulforhodamine B assay relative to control). Conditions: read-out: Activity.
Format: functional
Compound COc1cccc(NC(=O)c2sc3nc4c(cc3c2N)CN(Cc2ccccc2)CC4)c1 has a growth at 1 µM of 98%.

What follows are compounds tested on NCI-H226 (assay: Growth inhibition of human NCI-H226 cells assessed as cell growth at 0.1 uM incubated for 48 hrs by sulforhodamine B assay relative to control). Conditions: read-out: Activity.
Format: functional
Compound COc1cccc(NC(=O)c2sc3nc4c(cc3c2N)CN(Cc2ccccc2)CC4)c1 has a growth at 0.1 µM of 87%.

Each compound was assayed on SK-MEL-5 (assay: Growth inhibition of human SK-MEL-5 cells assessed as cell growth at 0.01 uM incubated for 48 hrs by sulforhodamine B assay relative to control). Conditions: read-out: Activity.
Format: functional
For COc1cccc(NC(=O)c2sc3nc4c(cc3c2N)CN(Cc2ccccc2)CC4)c1, the growth at 0.01 µM was 99%.

These compounds were tested on SF-295 (assay: Growth inhibition of human SF-295 cells assessed as cell growth at 0.1 uM incubated for 48 hrs by sulforhodamine B assay relative to control). Conditions: read-out: Activity.
Format: functional
Work on COc1cccc(NC(=O)c2sc3nc4c(cc3c2N)CN(Cc2ccccc2)CC4)c1 yielded a growth at 0.1 µM of 90%.

What follows are compounds tested on OVCAR-3 (assay: Growth inhibition of human OVCAR-3 cells assessed as cell growth at 0.1 uM incubated for 48 hrs by sulforhodamine B assay relative to control). Conditions: read-out: Activity.
Format: functional
In the case of COc1cccc(NC(=O)c2sc3nc4c(cc3c2N)CN(Cc2ccccc2)CC4)c1, the growth at 0.1 µM is reported as 103%.

Each compound was assayed on MCF7 (assay: Growth inhibition of human MCF7 cells assessed as cell growth at 1 uM incubated for 48 hrs by sulforhodamine B assay relative to control). Conditions: read-out: Activity.
Format: functional
In the case of COc1cccc(NC(=O)c2sc3nc4c(cc3c2N)CN(Cc2ccccc2)CC4)c1, the growth at 1 µM is reported as 40%.

The compounds below were run on ACHN (assay: Growth inhibition of human ACHN cells assessed as cell growth at 100 uM incubated for 48 hrs by sulforhodamine B assay relative to control). Conditions: read-out: Activity.
Format: functional
COc1cccc(NC(=O)c2sc3nc4c(cc3c2N)CN(Cc2ccccc2)CC4)c1 showed a growth at 100 µM of -3%.

These compounds were tested on SF-539 (assay: Growth inhibition of human SF-539 cells assessed as cell growth at 100 uM incubated for 48 hrs by sulforhodamine B assay relative to control). Conditions: read-out: Activity.
Format: functional
Compound COc1cccc(NC(=O)c2sc3nc4c(cc3c2N)CN(Cc2ccccc2)CC4)c1 has a growth at 100 µM of -75%.

What follows are compounds tested on MDA-MB-231 (assay: Growth inhibition of human MDA-MB-231 cells assessed as cell growth at 100 uM incubated for 48 hrs by sulforhodamine B assay relative to control). Conditions: read-out: Activity.
Format: functional
COc1cccc(NC(=O)c2sc3nc4c(cc3c2N)CN(Cc2ccccc2)CC4)c1 was tested, and the growth at 100 µM was -8%.

The compounds below were run on SNB-19 (assay: Growth inhibition of human SNB-19 cells assessed as cell growth at 1 uM incubated for 48 hrs by sulforhodamine B assay relative to control). Conditions: read-out: Activity.
Format: functional
Compound COc1cccc(NC(=O)c2sc3nc4c(cc3c2N)CN(Cc2ccccc2)CC4)c1 has a growth at 1 µM of 82%.

Each compound was assayed on HCC 2998 (assay: Growth inhibition of human HCC 2998 cells assessed as cell growth at 1 uM incubated for 48 hrs by sulforhodamine B assay relative to control). Conditions: read-out: Activity.
Format: functional
Summary of the method: as §1
In the case of COc1cccc(NC(=O)c2sc3nc4c(cc3c2N)CN(Cc2ccccc2)CC4)c1, the growth at 1 µM is reported as 86%.

These compounds were tested on HOP-62 (assay: Growth inhibition of human HOP-62 cells assessed as cell growth at 100 uM incubated for 48 hrs by sulforhodamine B assay relative to control). Conditions: read-out: Activity.
Format: functional
Work on COc1cccc(NC(=O)c2sc3nc4c(cc3c2N)CN(Cc2ccccc2)CC4)c1 yielded a growth at 100 µM of -71%.

Each compound was assayed on HOP-92 (assay: Growth inhibition of human HOP-92 cells assessed as cell growth at 1 uM incubated for 48 hrs by sulforhodamine B assay relative to control). Conditions: read-out: Activity.
Format: functional
COc1cccc(NC(=O)c2sc3nc4c(cc3c2N)CN(Cc2ccccc2)CC4)c1 gave a growth at 1 µM of 64%.

What follows are compounds tested on SK-MEL-28 (assay: Growth inhibition of human SK-MEL-28 cells assessed as cell growth at 0.1 uM incubated for 48 hrs by sulforhodamine B assay relative to control). Conditions: read-out: Activity.
Format: functional
With COc1cccc(NC(=O)c2sc3nc4c(cc3c2N)CN(Cc2ccccc2)CC4)c1 the growth at 0.1 µM was 99%.
